B1: tRNA (parent)
chain: GUUCCGUUGGCGUAAUGGUAACGCGUCUCCCUCCUAAGGAGAAGACUGCGGGUUCGAGUCCCGUACGGAACG

Variants of: B1
Experiment: yeast fitness, log relative to wild type (ln ratio); higher = fitter; tRNA-Arg(CCU), competitive growth, 37 C, 1 M NaCl
Outline: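 Variants were counted by 125 bp paired-end Illumina sequencing after pools of a combinatorial tRNA-Arg(CCU) library, held on a HIS3 centromeric plasmid in BY4742 lacking the chromosomal gene, grew ~6.5 generations (~26.5 h) in SC-HIS 1M NaCl at 37 °C. Each genotype's fitness is the natural log of its generations relative to the wild type's. Generations were OD-scaled log2 output/input frequencies, inverse-variance weighted over replicates.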

Variant	yeast fitness (ln)
GGUCCGUUGGCGUAAUGGUAACGCGUCUCCCUCCUAAGGAGACGACUGCGGGUUCGAGUCCCGUAAGGAACG	-0.0672
AGUCCAUUGGCGUAAUGGUAACGCGUCUCCCUCCUAAGGAGACGAUUGCGGGUUCGAGUCCCGUAUGGAGCG	-0.181
AGUCCAUUGGCGUAAUGGUAACGCGUCUCCCUCCUAAGGAGAAGAUUGCGGGUUCGAGUCCCGUACGGAUCG	-0.143
GGUCCUUUGGCGUAAUGGUAACGCGUUUCCCUCCUAAGGAGAAGAUUGCGGGUUCGAGUCCCGUAUGGGACG	-0.258
AUUCCUUUGGCGUAAUGGUAACGCGUUUCCCUCCUAAGGAGAAGACUGCGGGUUCGAGUCCCGUAUGGAACG	-0.29
GCUCCGUUGGCGUAAUGGUAACGCGUUUCCCUCCUAAGGAGAAGACUGCGGGUUCGAGUCCCGUACGGGGUG	-0.0353
GUUCCGUUGGCGUAAUGGUAACGCGUCUCCCUCCUAAGGAGACGAUUGCGGGUUCGAGUCCCGUAUGGGGUG	-0.158
AGUCCUUUGGCGUAAUGGUAACGCGUUUCCCUCCUAAGGAGAAGACUGCGGGUUCGAGUCCCGUACGGAUCG	-0.265
AUUCCUUUGGCGUAAUGGUAACGCGUUUCCCUCCUAAGGAGACGACUGCGGGUUCGAGUCCCGUACGGAUCG	-0.331
GUUCCAUUGGCGUAAUGGUAACGCGUUUCCCUCCUAAGGAGAAGAUUGCGGGUUCGAGUCCCGUAUGGAUUG	-0.237
GGUCCUUUGGCGUAAUGGUAACGCGUUUCCCUCCUAAGGAGACGACUGCGGGUUCGAGUCCCGUAUGGAUUG	-0.441
GUUCCAUUGGCGUAAUGGUAACGCGUCUCCCUCCUAAGGAGACGAUUGCGGGUUCGAGUCCCGUAUGGAGUG	-0.144
GCUCCAUUGGCGUAAUGGUAACGCGUCUCCCUCCUAAGGAGAAGACUGCGGGUUCGAGUCCCGUACGGAGCG	-0.0119
AGUCCUUUGGCGUAAUGGUAACGCGUCUCCCUCCUAAGGAGAAGACUGCGGGUUCGAGUCCCGUAUGGGAUG	-0.375
GUUCCAUUGGCGUAAUGGUAACGCGUUUCCCUCCUAAGGAGAAGAUUGCGGGUUCGAGUCCCGUAAGGAAUG	-0.148
GCUCCAUUGGCGUAAUGGUAACGCGUUUCCCUCCUAAGGAGAAGAUUGCGGGUUCGAGUCCCGUACGGAUCG	-0.0585
AUUCCUUUGGCGUAAUGGUAACGCGUUUCCCUCCUAAGGAGAAGACUGCGGGUUCGAGUCCCGUAUGGGAUG	-0.295
ACUCCUUUGGCGUAAUGGUAACGCGUUUCCCUCCUAAGGAGAAGACUGCGGGUUCGAGUCCCGUACGGGUUG	-0.467
GCUCCAUUGGCGUAAUGGUAACGCGUUUCCCUCCUAAGGAGACGACUGCGGGUUCGAGUCCCGUACGGAGUG	-0.156

Variant	yeast fitness (ln)
ACUCCGUUGGCGUAAUGGUAACGCGUCUCCCUCCUAAGGAGACGAUUGCGGGUUCGAGUCCCGUAUGGAUCG	-0.132
GCUCCUUUGGCGUAAUGGUAACGCGUCUCCCUCCUAAGGAGAAGACUGCGGGUUCGAGUCCCGUAUGGGGCG	-0.103
GUUCCGUUGGCGUAAUGGUAACGCGUCUCCCUCCUAAGGAGACGACUGCGGGUUCGAGUCCCGUAAGGGGCG	-0.154
GGUCCUUUGGCGUAAUGGUAACGCGUUUCCCUCCUAAGGAGACGAUUGCGGGUUCGAGUCCCGUACGGGGUG	-0.33
AGUCCAUUGGCGUAAUGGUAACGCGUCUCCCUCCUAAGGAGACGAUUGCGGGUUCGAGUCCCGUACGGAUCG	-0.165
ACUCCGUUGGCGUAAUGGUAACGCGUCUCCCUCCUAAGGAGACGAUUGCGGGUUCGAGUCCCGUACGGGUCG	-0.0156
GCUCCGUUGGCGUAAUGGUAACGCGUCUCCCUCCUAAGGAGAAGACUGCGGGUUCGAGUCCCGUAAGGAUUG	-0.0799
AGUCCUUUGGCGUAAUGGUAACGCGUUUCCCUCCUAAGGAGACGACUGCGGGUUCGAGUCCCGUAUGGGGUG	-0.491
GUUCCAUUGGCGUAAUGGUAACGCGUCUCCCUCCUAAGGAGAAGACUGCGGGUUCGAGUCCCGUACGGGACG	-0.0982
GUUCCGUUGGCGUAAUGGUAACGCGUCUCCCUCCUAAGGAGAAGACUGCGGGUUCGAGUCCCGUACGGAGCG	-0.00424
ACUCCGUUGGCGUAAUGGUAACGCGUUUCCCUCCUAAGGAGAAGACUGCGGGUUCGAGUCCCGUAUGGAUUG	-0.256
AUUCCUUUGGCGUAAUGGUAACGCGUCUCCCUCCUAAGGAGACGAUUGCGGGUUCGAGUCCCGUAUGGGAUG	-0.43
GCUCCAUUGGCGUAAUGGUAACGCGUCUCCCUCCUAAGGAGAAGACUGCGGGUUCGAGUCCCGUACGGGAUG	-0.176
ACUCCUUUGGCGUAAUGGUAACGCGUUUCCCUCCUAAGGAGAAGAUUGCGGGUUCGAGUCCCGUAUGGAGCG	-0.203
AUUCCUUUGGCGUAAUGGUAACGCGUCUCCCUCCUAAGGAGACGAUUGCGGGUUCGAGUCCCGUAUGGAGUG	-0.278
GGUCCGUUGGCGUAAUGGUAACGCGUUUCCCUCCUAAGGAGACGAUUGCGGGUUCGAGUCCCGUAAGGGUUG	-0.498
AUUCCUUUGGCGUAAUGGUAACGCGUCUCCCUCCUAAGGAGACGAUUGCGGGUUCGAGUCCCGUACGGAAUG	-0.174
AUUCCUUUGGCGUAAUGGUAACGCGUUUCCCUCCUAAGGAGAAGACUGCGGGUUCGAGUCCCGUACGGGUUG	-0.505
ACUCCUUUGGCGUAAUGGUAACGCGUCUCCCUCCUAAGGAGAAGAUUGCGGGUUCGAGUCCCGUAAGGAGUG	-0.0251

From the RNAGym collection of RNA variant scans (doi:10.1038/s41586-018-0170-7)
